# Compounds with a hit are over-represented: about 2.3% of the library has one in this group of screens.
# SR-BI DiI inh: mouse SR-BI HDL lipid transfer inhibition; Q61009; ldlA[mSR-BI] CHO cells, DiI-HDL uptake fluorescence, 3 h; inhibition, % at 12.5 µM; 0.96% of 320,000 active;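 active = mean replicate inhibition of at least 70% and a set share of replicates each scoring 70 or more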;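 also: 0% = median of neutral control wells and 100% = median of positive control wells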
# Target sequence (Q61009 whole entry, looked up): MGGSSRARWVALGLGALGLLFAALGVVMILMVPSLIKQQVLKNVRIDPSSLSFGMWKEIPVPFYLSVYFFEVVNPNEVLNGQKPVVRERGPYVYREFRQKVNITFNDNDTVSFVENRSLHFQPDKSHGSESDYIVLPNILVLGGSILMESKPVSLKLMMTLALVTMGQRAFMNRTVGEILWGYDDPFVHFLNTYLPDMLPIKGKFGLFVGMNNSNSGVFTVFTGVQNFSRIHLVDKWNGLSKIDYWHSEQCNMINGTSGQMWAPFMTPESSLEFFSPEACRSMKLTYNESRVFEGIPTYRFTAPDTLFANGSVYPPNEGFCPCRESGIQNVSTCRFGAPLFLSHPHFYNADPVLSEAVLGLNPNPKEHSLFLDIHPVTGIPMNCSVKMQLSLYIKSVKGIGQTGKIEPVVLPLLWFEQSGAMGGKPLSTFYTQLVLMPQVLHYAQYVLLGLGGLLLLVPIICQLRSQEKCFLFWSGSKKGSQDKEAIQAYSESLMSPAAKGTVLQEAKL
# CAL PDZ FP-1: blocks peptide binding to human CAL PDZ domain; Q9HD26; purified CAL PDZ, TMR-peptide fluorescence polarization, 1 h; inhibition, % at 20 µM; 0.02% of 330,000 active; AID 504414;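 active = highest replicate inhibition of at least 40%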;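 also: plate controls were DMSO neutral control wells for no effect and unlabeled competitor peptide control wells for full effect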
#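 Material: tagged CAL PDZ protein CerCALP, purified; buffer or medium: sodium phosphate/NaCl buffer pH 7.4 with TCEP, IgG, Thesit; also added: fluorescent TMR peptide probe; schedule: 1 h incubation at room temperature before polarization reading; technique: fluorescence polarization from S- and P-plane intensities, G-factor corrected; control set: unlabelled peptide and DMSO controls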
# ATG4B inh: blocks human ATG4B protease cleavage of LC3 substrate; 0.51% of 340,000 active; ATG4B cleavage of LC3-PLA2, NBD-HPC fluorescence, 1 h; inhibition, % at 8.33 µM; in the data active = inhibition above about 40%
# SR-BI uptake up: activators of SR-BI mediated HDL lipid uptake. CHO ldlA[mSR-BI] cells, DiI-HDL uptake fluorescence, 3 h; 100 = double the neutral-control signal. activation, % at 12.5 µM. 0.096% of 320,000 active;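 active = mean replicate activation of at least 60% and every replicate at or above 60%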;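 also: 0% = median plate neutral-control signal and 100% = twice that signal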
#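 Material: SR-BI-overexpressing, LDLR-lacking CHO cells | Dosing: Single compound concentration, delivered by pin transfer | Probe or stimulus: Labelled HDL, 10 µg/mL | Signal: Bottom-read cell fluorescence after medium removal, ex 550/em 595 nm | Schedule: 3 h, 37 °C | Evaluation: HDL uptake via cellular fluorescence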
# CAL PDZ FP-2: CAL PDZ (human) peptide binding inhibition | AID 602252 | 0.92% of 300,000 active | purified CAL PDZ, TMR-peptide fluorescence polarization, 1 h | Q9HD26 | inhibition, % at 24.9 µM;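 active = mean inhibition of at least 30% with at least half of replicates also reaching 30%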;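 also: 0% = DMSO neutral control and 100% = excess unlabeled competitor peptide PRC23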
# * hit, by the source's call; / = no result shown.
SMILES,SR-BI DiI inh,CAL PDZ FP-1,ATG4B inh,SR-BI uptake up,CAL PDZ FP-2
CN(Cc1ccccc1)C(=O)c1cccc(NC(=O)Cc2ccc(NC(=O)C3CCN(C(=O)C4CCC4)CC3)cc2)c1,92.4*,-0.3,-14.8,-92.4,13.7
COc1ccc(Cl)cc1S(=O)(=O)NC(C)C(=O)NCCN1CCOCC1 (stereo not given),-1.6,0.5,-4.7,1.6,/
COc1ccccc1CCNC(=O)C1CCN(c2nnc(C)c3c(C)n(-c4ccc(C)cc4)nc23)CC1,79.6*,-1.6,2.2,-79.6,-0.6
COc1ccc(OC)c2sc(N3CCc4ccccc4C3)nc12,57.7,-1.2,21.6,-57.7,32.8*
CCN(CC)S(=O)(=O)c1ccc(N2CCOCC2)c(NC(=O)C2CCCC2)c1,-13.2,-0.3,-1.7,13.3,-3.1
Cc1cc(C)n(-c2cc(N3CCOCC3)nc(-c3ccccc3)n2)n1,84.7*,-1.4,12.4,-84.7,-1.1
Cc1cccc(C(=O)Nc2nnc(Cc3ccccc3)s2)c1,-4.6,0.3,9.7,4.6,/
COc1ccc(Br)cc1C(=O)Nc1ccc(N2CCCC2)cc1,78.2*,-1.5,8.7,-78.2,3.0
O=C(Nc1cccc(NC(=O)c2cccc(Cl)c2)c1)c1cccnc1,57.9,-3.2,-2.3,-57.9,35.2*
COc1ccc(-c2cccc3c2C2CC3CCN2C(=O)OCc2ccccc2)cc1 (stereo not given),-8.5,0.6,10.8,8.5,0.8
NC(=O)NC(CC(=O)NNC(=O)c1ccccn1)c1ccccc1Cl (stereo not given),-15.4,0.6,1.9,15.4,108.9*
CCCCn1c(SCC(=O)N(C)C2CCS(=O)(=O)C2)nc2cc(S(N)(=O)=O)ccc21 (stereo not given),-12.5,0.1,-2.7,12.5,52.5*
COc1ccc(-c2cnn3c(N)c(S(=O)(=O)C(C)(C)C)cnc23)cc1,11.9,-0.6,-12.3,-11.9,2.7
Cc1nc(C(=O)Nc2cc(F)cc(Cl)c2)sc1C1(C)CC(c2ccccc2)=NO1 (stereo not given),79.8*,0.6,-6.2,-79.8,-4.1
CCOc1cc(C)ccc1OCc1nnc(SCC(=O)c2cccc([N+](=O)[O-])c2)n1CC,88.4*,-1.1,10.7,-88.4,8.7
COc1ccc(Br)cc1C(=O)Nc1ccc(N2CCN(S(C)(=O)=O)CC2)cc1,/,0.4,-19.0,/,-1.6
O=C(NNC(=O)c1cc2cc(Br)ccc2oc1=O)c1ccc(O)cc1O,83.0*,-3.7,-12.7,-83.0,3.6
COc1cccc(NC(=O)CCCn2nc(C)c3c(C)n(-c4ccccc4)nc3c2=O)c1,9.2,-0.9,-5.3,-9.2,4.3
C/C(=N\NC(=O)c1cc(-c2cccnc2)nc2ccccc12)c1ccccc1O,106.7*,-1.3,-9.6,-106.6,/
CC1CCc2c(sc(NC(=O)c3cccn3C)c2C(N)=O)C1 (stereo not given),81.3*,-0.9,4.4,-81.3,3.4
O=C(/C=C/c1ccc(O)c([N+](=O)[O-])c1)c1ccc2ccccc2c1,-2.2,2.0,-8.0,2.2,-5.6
Cc1ccc(-c2nc3ccc([N+](=O)[O-])cc3[nH]2)cc1,27.6,-0.7,-1.1,-27.6,/
COC(=O)Cn1c(=NC(=O)c2cc(OC)cc(OC)c2)sc2cc(OC)ccc21,62.0,-1.7,-10.2,-62.0,-1.3
CCC(C)C(NC(=O)C(C)NC(=O)CNC(=O)CNC(=O)OCc1ccccc1)C(=O)OC (stereo not given),-8.1,-1.0,-2.5,8.1,47.4*
O=C(NNC(=O)c1csc(N2CCOCC2)n1)c1ccc(=O)[nH]c1,-16.1,-0.5,-2.8,16.1,/
SMILES,SR-BI DiI inh,CAL PDZ FP-1,ATG4B inh,SR-BI uptake up,CAL PDZ FP-2
O=C(C1CCCCC1)N1CCN(c2ccccc2F)CC1,-13.0,-4.1,0.5,12.9,-3.9
O=C(CCCCn1ccc(=O)[nH]c1=O)Nc1ccc(C(=O)O)c(O)c1,-21.0,0.1,0.8,21.0,5.9
Cc1c(OCC(=O)NC2CCN(Cc3ccccc3)CC2)ccc2c3c(c(=O)oc12)CCC3,12.7,0.6,-1.1,-12.7,-3.0
O=C(CS(=O)(=O)c1cn(CC(=O)N2CCOCC2)c2ccccc12)Nc1ccccc1F,2.5,-1.3,8.0,-2.5,-3.3
C/C(=N\NC(=O)c1cc(-c2ccncc2)nc2ccccc12)c1ccc(OC(F)F)cc1,14.3,0.0,-17.1,-14.3,69.6*
Cc1oc(-c2ccc(Cl)cc2)nc1CS(=O)CC(=O)NCc1ccccc1 (stereo not given),-11.5,-2.3,4.2,11.5,2.7
CC(C)Cc1nnc(NC(=O)CCC(=O)N2CCN(c3ccc(F)cc3)CC2)s1,-13.1,-0.8,-5.5,13.1,40.9*
Cc1ccc2nc(N3CCN(C)CC3)c(C=O)c(=O)n2c1,3.1,/,10.6,-3.1,9.6
CC(=O)C1=NOC(CNC(=O)c2c(-c3ccccc3Cl)noc2C)C1 (stereo not given),-6.1,-0.5,-0.6,6.1,44.8*
Cc1nc(C(=O)NC2CCCCC2)sc1C1(C)CC(c2cccc([N+](=O)[O-])c2)=NO1 (stereo not given),75.6*,0.4,3.5,-75.6,-2.4
Cc1ccc(-n2c(=O)[nH]c3cc(C(=O)NC4CCN(Cc5ccccc5)CC4)ccc3c2=O)cc1,2.8,-0.5,-15.3,-2.8,38.0*
Cc1cc2occ(CC(=O)N(C)CC(=O)Nc3cccc(F)c3)c2cc1C,-18.0,-2.8,-6.7,18.0,1.8
O=C1c2cc([N+](=O)[O-])ccc2-c2cc(Br)c(N=C(NO)C(F)(F)F)cc21,5.1,0.1,-11.4,-5.1,-5.2
COc1ccc2c(c1)c(CC(=O)Nc1cccc(S(N)(=O)=O)c1)c(C)n2C(=O)c1ccc(Cl)cc1,-0.6,-0.8,-1.8,0.6,-9.5
CCOc1ccc(NC(=O)CN(C)C(=O)c2cccnc2Sc2ccc(Cl)cc2)cc1OCC,-81.9,-2.5,10.4,81.9*,-3.2
COc1cc(C=CC(=O)OCC=Cc2ccc3c(c2)OCO3)cc(OC)c1OC,-14.5,0.9,2.4,14.5,/
O=C(N/N=C/c1ccccc1Br)c1cccc(S(=O)(=O)N2CCOCC2)c1,79.5*,-1.2,5.5,-79.5,4.6
CCc1ccc(CNC(=O)C2CCCN(c3nnc(C)c4c(C)n(-c5ccccc5)nc34)C2)cc1 (stereo not given),31.9,-2.3,-4.1,-31.9,63.8*
COc1ccc2c(=O)c3c(=O)n(-c4ccccc4)c(-c4ccc(C)cc4)nc3oc2c1,91.6*,-0.8,-4.4,-91.6,7.0
Nc1ccc(Cn2ccc3c4c(N)nc(N)nc4ccc32)cc1,-8.5,3.9,5.1,8.5,1.8
CCNc1nc(NCC)nc(OCCOC(C)=O)n1,-17.3,1.1,8.8,17.3,-2.7
COc1ccc(OC)c(-c2csc(NC(=O)c3ccc4c(c3)OCO4)n2)c1,69.4,0.9,8.9,-69.4,79.6*
CN(Cc1ccccc1Cl)C(=O)C1CCC(=O)N(C2CCCCCC2)C1 (stereo not given),-0.5,-2.8,1.2,0.5,0.2
CC(=O)C1CCC2C3CCC4CC(=O)CCC4(C)C3C=CC12C (stereo not given),4.9,0.6,-5.6,-4.9,1.3

# Source: PubChem
